According to ChEMBL document CHEMBL5506034, “Development of Inhibitors, Probes, and PROTAC Provides a Complete Toolbox to Study PARK7 in the Living Cell” (J Med Chem, 2024):
Blank lines part the entries; values can stand above or below the molecule they belong to. Calls of active or inactive are those of the source. No cut-off for these calls is given here.

What was measured:
A549 [1] = test: Cytotoxicity in human A549 cells assessed as reduction in cell viability upto 5 uM incubated for 72 hrs by CellTiter-Blue viability assay; assay type: toxicity, cell-based; settings: a549, 72 h
Method in brief: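 A549 cells (5×10^3/well) exposed next day to inhibitor, with DMSO as control. Compound renewed at 36 h, then 36 h more (72 h total). Viability read by CellTiter-Blue, normalized to DMSO and background-corrected.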

[2] = target: Ubiquitin carboxyl-terminal hydrolase isozyme L1 (Homo sapiens) (UniProt P09936); test: Inhibition of UCHL1 in HEK293T cells incubated for 24 hrs by SDS-PAGE based fluorescence scanning Western blot analysis; assay type: cell-based
Ubiquitin carboxyl-terminal hydrolase isozyme L1 (Homo sapiens), sequence (P09936 whole entry, looked up): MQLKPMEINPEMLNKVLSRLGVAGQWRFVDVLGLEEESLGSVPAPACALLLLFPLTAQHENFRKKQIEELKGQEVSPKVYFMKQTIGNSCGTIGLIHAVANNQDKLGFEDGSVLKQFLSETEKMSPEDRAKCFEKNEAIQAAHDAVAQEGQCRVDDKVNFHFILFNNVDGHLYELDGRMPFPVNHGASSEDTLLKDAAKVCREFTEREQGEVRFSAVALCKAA

A549 [3] = test: Effect on PARK7 protein level in human A549 cells at 5 uM incubated for 8 hrs by TMT-based total proteome profiling; assay type: functional, cell-based
Method in brief: (§1)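 A549 cells treated 2 days after seeding with 5 μM compound, or DMSO, for 8 h. Lysed in 5% SDS buffer; 100 μg protein reduced, alkylated and trypsin-digested. Peptides TMTpro-labelled, pooled, high-pH fractionated and analysed by nano-LC-MS/MS; fold change and p-value taken against DMSO.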

A549 [4] = test: Downregulation of TM7SF3 protein level in human A549 cells at 5 uM incubated for 8 hrs by TMT-based total proteome profiling; assay type: functional, cell-based; method in brief: as §1
A549 [5] = test: Downregulation of DOP1B protein level in human A549 cells at 5 uM incubated for 8 hrs by TMT-based total proteome profiling; assay type: functional, cell-based; method in brief: as §1
[6] = target: T1, Parkinson disease protein 7 (Homo sapiens) (UniProt Q99497); test: Binding affinity to PARK7 in HEK293T cells assessed as target engagement at 1 to 5 uM incubated for 24 hrs by SDS-PAGE based fluorescence scanning Western blot analysis; assay type: cell-based; settings: dose 1-5 µM
T1 sequence (whole entry): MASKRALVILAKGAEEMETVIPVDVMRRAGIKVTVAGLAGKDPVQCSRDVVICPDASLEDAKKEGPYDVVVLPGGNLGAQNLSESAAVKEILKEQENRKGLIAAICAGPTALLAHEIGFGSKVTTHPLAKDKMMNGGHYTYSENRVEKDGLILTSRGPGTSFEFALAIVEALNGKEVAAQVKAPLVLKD
Method in brief: (§2)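 Live HEK293T cells (DMEM, 7.5% FBS, 37 °C, 5% CO2) exposed to inhibitor for 24 h, then washed and lysed in Tris/NaCl/0.5% Triton X-100/2 mM TCEP pH 7.5 buffer. Lysate labelled with SulfoCy5 probe JYQ-92 (1 μM, 30 min). Residual PARK7 activity read by SDS-PAGE with Cy5-channel fluorescence scan, then immunoblot for PARK7 with β-actin as loading control.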

[7] = target: T1, Parkinson disease protein 7 (Homo sapiens); test: Inhibition of PARK7 in HEK293T cells at 0.1 to 20 uM incubated for 24 hrs by SDS-PAGE based fluorescence scanning analysis; assay type: cell-based; settings: dose 0.1-20 µM; method in brief: as §2
[8] = target: T2, Protein cereblon/Parkinson disease protein 7 (Homo sapiens) (UniProt Q96SW2+Q99497); test: PROTAC activity at CRBN/PARK7 in human A549 cells assessed as induction of PARK7 degradation at 2 uM incubated for 8 hrs by Western blot analysis; assay type: cell-based
T2 sequence (Q96SW2 whole entry, looked up, one chain of several): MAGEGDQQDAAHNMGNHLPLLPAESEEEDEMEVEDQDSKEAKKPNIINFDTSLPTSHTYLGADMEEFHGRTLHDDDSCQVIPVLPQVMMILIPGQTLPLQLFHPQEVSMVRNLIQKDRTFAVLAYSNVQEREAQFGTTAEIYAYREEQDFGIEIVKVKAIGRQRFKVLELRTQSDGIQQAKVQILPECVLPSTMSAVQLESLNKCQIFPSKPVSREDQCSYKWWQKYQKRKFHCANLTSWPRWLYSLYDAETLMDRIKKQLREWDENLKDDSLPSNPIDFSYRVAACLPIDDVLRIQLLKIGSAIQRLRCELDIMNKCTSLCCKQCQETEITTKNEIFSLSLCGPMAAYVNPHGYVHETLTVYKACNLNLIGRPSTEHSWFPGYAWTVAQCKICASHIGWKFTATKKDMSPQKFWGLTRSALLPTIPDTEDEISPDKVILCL
Method in brief: (§3)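 A549 cells treated the day after seeding with PROTAC (0.1–5 μM) for 8 h. Lysates boiled in LDS with β-mercaptoethanol and run on 4–12% Bis-Tris/MOPS SDS-PAGE. PARK7 immunoblotted and normalized to DMSO; three independent biological replicates, mean ± SD, Student's t test.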

[9] = target: T2, Protein cereblon/Parkinson disease protein 7 (Homo sapiens); test: PROTAC activity at CRBN/PARK7 in human A549 cells assessed as induction of PARK7 degradation at 0.1 to 5 uM incubated for 8 hrs by Western blot analysis; assay type: cell-based; settings: dose 0.1-5 µM; method in brief: as §3
A549 [10] = test: Cellular protein labelling in human A549 cells assessed as unspecific 55-75 kDa band formation at 5 uM by SDS-PAGE based fluorescence scanning immunoblotting analysis; assay type: functional, cell-based
Method in brief: (§4)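 Probes applied to intact HEK293T or A549 cells at 5 μM final for 24 h, then lysed. Read-out by SDS-PAGE fluorescence scan and immunoblot against PARK7, looking at the ~25 kDa labelled band, PARK7 band shift and extra bands.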

[11] = target: T1, Parkinson disease protein 7 (Homo sapiens); test: Binding affinity to PARK7 in A549 cells assessed as band shift at 5 uM incubated for 24 hrs by SDS-PAGE based fluorescence scanning immunoblotting analysis
A549 (Homo sapiens) = test: Cellular protein labelling in A549 cells assessed as unspecific 55-75 kDa band formation at 5 uM by SDS-PAGE based fluorescence scanning immunoblotting analysis
[12] = target: T1, Parkinson disease protein 7 (Homo sapiens); test: Binding affinity to recombinant human PARK7 at 2 uM incubated for 1 hrs by coomassie staining based SDS-PAGE fluorescence scanning analysis relative to control
[13] = Drug penetration in human A549 cells at 5 uM incubated for 1 hrs by DAPI staining based confocal microscopic analysis; assay type: ADME, cell-based; settings: a549, 1 h
Method in brief: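 A549 cells incubated with probes at 5 μM final over a time course (1–24 h). For microscopy, cells on coverslips were fixed in 3.7% formaldehyde/PBS for 20 min, mounted with DAPI and imaged by confocal (63× oil). In parallel, cells were lysed for SDS-PAGE fluorescence scan and PARK7 immunoblot.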

[14] = target: T1, Parkinson disease protein 7 (Homo sapiens); test: Binding affinity to PARK7 in human A549 cells assessed as band shift at 5 uM incubated for 24 hrs by SDS-PAGE based fluorescence scanning immunoblotting analysis; assay type: cell-based; method in brief: as §4
[15] = target: T1, Parkinson disease protein 7 (Homo sapiens); test: Binding affinity to recombinant human PARK7 incubated for 1 hrs by coomassie staining based SDS-PAGE fluorescence scanning analysis; settings: dose 0.1-10 µM
[16] = target: T1, Parkinson disease protein 7 (Homo sapiens); test: Binding affinity to PARK7 in HEK293T cells assessed as band shift at 5 uM incubated for 24 hrs by SDS-PAGE based fluorescence scanning immunoblotting analysis; assay type: cell-based; method in brief: as §2
[17] = target: T1, Parkinson disease protein 7 (Homo sapiens); test: Binding affinity to recombinant human PARK7 at 5 uM incubated for 1 hrs by coomassie staining based SDS-PAGE fluorescence scanning analysis relative to control
[18] = target: T1, Parkinson disease protein 7 (Homo sapiens); test: Binding affinity to recombinant human PARK7 at 1 uM incubated for 1 hrs by coomassie staining based SDS-PAGE fluorescence scanning analysis relative to control
[19] = target: T2, Protein cereblon/Parkinson disease protein 7 (Homo sapiens); test: (§5) PROTAC activity at CRBN/PARK7 in human A549 cells assessed as induction of PARK7 degradation at 5 uM preincubated with pomalidomide for 4 hrs followed by compound addition and measured after 8 hrs by Western blot analysis; assay type: cell-based
Method in brief: (§6)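 A549 cells pretreated 4 h with 5 μM pomalidomide, 5 μM PARK7 inhibitor or 10 μM MG-132, then given PROTAC (5 μM) for a further 8 h. PARK7 level assessed by lysis, SDS-PAGE and immunoblot.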

[20] = target: T2, Protein cereblon/Parkinson disease protein 7 (Homo sapiens); test: PROTAC activity at CRBN/PARK7 in human MCF7 cells assessed as induction of PARK7 degradation incubated for 8 hrs by Western blot analysis; assay type: cell-based; settings: dose 0.1-5 µM
Method in brief: (§7)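 HeLa, H1299 or MCF7 cells (DMEM, 7.5% FBS) treated with a PROTAC concentration series for 8 h. Lysates analysed by SDS-PAGE and anti-PARK7 immunoblot.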

[21] = target: T2, Protein cereblon/Parkinson disease protein 7 (Homo sapiens); test: PROTAC activity at CRBN/PARK7 in human HeLa cells assessed as induction of PARK7 degradation incubated for 8 hrs by Western blot analysis; assay type: cell-based; settings: dose 0.1-5 µM; method in brief: as §7
[22] = target: T2, Protein cereblon/Parkinson disease protein 7 (Homo sapiens); test: PROTAC activity at CRBN/PARK7 in human A549 cells assessed as induction of PARK7 degradation at 5 uM incubated for 4 to 24 hrs by Western blot analysis; assay type: cell-based; settings: time 4-24 hrs
Method in brief: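 A549 cells exposed to PROTAC at 5 μM for varying times across the 4–24 h window. Lysates analysed by SDS-PAGE and anti-PARK7 immunoblot.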

[23] = target: T2, Protein cereblon/Parkinson disease protein 7 (Homo sapiens); test: as §5, with “(R)-1-cyano-N-(5-(2-fluoro-5-(1H-1,2,3-triazol-1-yl)benzoyl)-4,5,6,7-tetrahydrothiazolo[5,4-c]pyridin-2-yl)pyrrolidine-3-carboxamide” for “pomalidomide”; assay type: cell-based; method in brief: as §6
[24] = target: T2, Protein cereblon/Parkinson disease protein 7 (Homo sapiens); test: PROTAC activity at CRBN/PARK7 in human A549 cells assessed as induction of PARK7 degradation at 5 uM incubated for 8 hrs by TMT-based total proteome profiling; assay type: cell-based; method in brief: as §1
[25] = target: T2, Protein cereblon/Parkinson disease protein 7 (Homo sapiens); test: PROTAC activity at CRBN/PARK7 in human A549 cells assessed as induction of PARK7 degradation at 5 uM preincubated with MG-132 for 4 hrs followed by compound addition and measured after 8 hrs by Western blot analysis; assay type: cell-based; method in brief: as §6
[26] = target: T2, Protein cereblon/Parkinson disease protein 7 (Homo sapiens); test: PROTAC activity at CRBN/PARK7 in human NCI-H1299 cells assessed as induction of PARK7 degradation incubated for 8 hrs by Western blot analysis; assay type: cell-based; settings: dose 0.1-5 µM; method in brief: as §7

inhibition [2]: inactive
SMILES: N#CN1CC[C@@H](C(=O)Nc2nc3c(s2)CN(C(=O)c2cccc(S(=O)(=O)N4CCOCC4)c2)CC3)C1
Activity (A549 [1]): Non-Toxic

inhibition [7]: inactive
SMILES: N#CN1CC[C@@H](C(=O)Nc2nc3c(s2)CN(C(=O)CN=[N+]=[N-])CC3)C1

inhibition [2]: Active
SMILES: Cc1cc(C(=O)N2CCc3nc(NC(=O)[C@@H]4CCN(C#N)C4)sc3C2)ccc1Br

Activity [8]: Active
SMILES: N#CN1CC[C@@H](C(=O)Nc2nc3c(s2)CN(C(=O)c2cc(-n4cc(COCCOCCOCCNc5cccc6c5C(=O)N(C5CCC(=O)NC5=O)C6=O)nn4)ccc2F)CC3)C1 (stereo partly specified)

Activity [16]: inactive
Activity [14]: inactive
Activity [17]: 100%
Activity [15]: Dose-Dependent Effect
SMILES: CC1=CC(C)=[N+]2C1=C(CCCCc1cn(CC(=O)N3CCN(S(=O)(=O)c4cccc(C(=O)N5CCc6nc(NC(=O)[C@@H]7CCN(C#N)C7)sc6C5)c4)CC3)nn1)c1c(C)cc(C)n1[B-]2(F)F

Activity [11]: Active
Activity [18]: 100%
Drug uptake [13]: Active
Activity [14]: Active
Activity [15]: Dose-Dependent Effect
SMILES: CC[N+]1=C(/C=C/C=C/C=C2/N(CCCCCC(=O)NCCCc3cn(-c4ccc(F)c(C(=O)N5CCc6nc(NC(=O)[C@@H]7CCN(C#N)C7)sc6C5)c4)nn3)c3ccc(S(=O)(=O)O)cc3C2(C)C)C(C)(C)c2cc(S(=O)(=O)[O-])ccc21
Activity (A549 [10]): Active
Activity (A549 (Homo sapiens)): Active

Activity [9]: inactive
SMILES: N#CN1CC[C@@H](C(=O)Nc2nc3c(s2)CN(C(=O)c2cccc(S(=O)(=O)N4CCN(C(=O)Cn5cc(COCCOCCNc6cccc7c6C(=O)N(C6CCC(=O)NC6=O)C7=O)nn5)CC4)c2)CC3)C1 (stereo partly specified)

The remaining lines, values behind:

SMILES: N#CN1CC[C@@H](C(=O)Nc2nc3c(s2)CN(C(=O)c2cccc(-c4ncon4)c2)CC3)C1
inhibition [2]: Active

SMILES: Cc1csc(-c2cccc(C(=O)N3CCc4nc(NC(=O)[C@@H]5CCN(C#N)C5)sc4C3)c2)n1
inhibition [2]: Active

SMILES: N#CN1CC[C@@H](C(=O)Nc2nc3c(s2)CN(C(=O)c2cc(-n4ccnn4)ccc2F)CC3)C1
Activity (A549 [3]): inactive
Activity (A549 [4]): Active
Activity (A549 [1]): Non-Toxic
Activity (A549 [5]): Active
inhibition [2]: inactive

SMILES: CC(=O)N1CCN(S(=O)(=O)c2cccc(C(=O)N3CCc4nc(NC(=O)[C@@H]5CCN(C#N)C5)sc4C3)c2)CC1
Activity [6]: Active
inhibition [2]: inactive

SMILES: N#CN1CC[C@@H](C(=O)Nc2nc3c(s2)CN(C(=O)c2cccc(S(=O)(=O)N4CCN(C(=O)Cn5cc(COCCOCCOCCNc6cccc7c6C(=O)N(C6CCC(=O)NC6=O)C7=O)nn5)CC4)c2)CC3)C1 (stereo partly specified)
Activity [9]: inactive

SMILES: CC[N+]1=C(/C=C/C=C/C=C2/N(CCCCCC(=O)NCCCc3cn(CC(=O)N4CCN(S(=O)(=O)c5cccc(C(=O)N6CCc7nc(NC(=O)[C@@H]8CCN(C#N)C8)sc7C6)c5)CC4)nn3)c3ccc(S(=O)(=O)[O-])cc3C2(C)C)C(C)(C)c2cc(S(=O)(=O)O)ccc21
Activity (A549 [10]): Active
Activity [11]: Active
Activity (A549 (Homo sapiens)): Active
Activity [12]: 100%
Drug uptake [13]: Active
Activity [14]: Active
Activity [15]: Dose-Dependent Effect

SMILES: N#CN1CC[C@@H](C(=O)Nc2nc3c(s2)CN(C(=O)c2cnc(-c4cccs4)s2)CC3)C1
inhibition [2]: Active

SMILES: N#CN1CC[C@@H](C(=O)Nc2nc3c(s2)CN(C(=O)c2cc(-n4cc(COCCOCCNc5cccc6c5C(=O)N(C5CCC(=O)NC5=O)C6=O)nn4)ccc2F)CC3)C1 (stereo partly specified)
Activity [19]: inactive
Activity [20]: Dose-Dependent Effect
Activity [21]: Dose-Dependent Effect
Activity [22]: Active
Activity [23]: inactive
Activity [24]: Active
Activity [25]: inactive
Activity (A549 [4]): Active
Activity [26]: Dose-Dependent Effect
Activity [9]: Active
Activity (A549 [5]): Active
